Publication PMC11995693 (Journal of medicinal chemistry, 2025)
“Also recorded” adds a separate entry of the source. Where two headings read alike, the source gives them in different places. Each block holds one compound with its values, some of them ahead of it.

What was measured:
[1] = PAMPA-GIT permeability; assay type: in vitro ADME
In short: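 Stirred PAMPA sandwich with the acceptor-side filter coated in GIT-0 lipid. Donor held test or reference compound at 10 μM in pH 7.4 buffer with 0.2% DMSO, against pH 7.4 sink buffer. Incubated 4 h at room temperature. Donor and acceptor were sampled and quantified by LC-MS/MS. Effective permeability (Pe, cm/s) was calculated from filter area × 70% porosity, phase volumes, incubation and steady-state time, and donor concentrations, with membrane retention factor.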

[2] = system: NHEKs; experiment: Screening of TLR3 and IL-6 mRNA expression in NHEKs; assay type: cell-based, human
[3] = system: C57BL/6 mice; conditions: cited from earlier work; for hair growth: topical application
[4] = system: Poly(I:C) + IFNγ stimulated NHEK cells; experiment: Poly; assay type: cell-based, human; conditions: for inhibition of IFNγ-inducible chemokines (CXCL9, CXCL10, CXCL11): 30–100 μM
In short: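 Primary human epidermal keratinocytes were seeded and incubated overnight at 37 °C. They were stimulated with Poly(I:C) (50 μg/mL) plus IFNγ (5 ng/mL), with or without test compound at 1, 10, 30 or 100 μM, for 8 h. RNA was isolated, and TaqMan RT-PCR gave fold changes in IL-6, IFNβ, IL-1β, CXCL9, CXCL10 and CXCL11 expression.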

[5] = Oral pharmacokinetics in mice; assay type: in vivo, C57BL6 mice; conditions: 100 mg/kg equivalent
[6] = Chemical stability in pH buffers; assay type: physicochemical
[7] = Preliminary toxicity profile of P13, systemic administration; assay type: in vivo; conditions: two doses, systemic administration (Figure S2, Table S1)

permeability in PAMPA, in words [1]: poor permeability
SMILES: C=C(CC(=O)OC)C(=O)O [Compound 4-MI, 4-methyl itaconate]
effect on TLR3 and IL-6 mRNA / cytokine production, in words ([2]; Figure S1): neither 4-MI nor 1A affected the mRNA expression; also recorded: failed to inhibit cytokine production
efficacy in vivo in the alopecia areata model ([3]; compared at equimolar doses): ineffective

intact prodrug in plasma [5]: not detectable
SMILES: C=C(CC(=O)OCOC(=O)OC(C)C)C(=O)OCOC(=O)OC(C)C [Compound P2, Bis(((isopropoxycarbonyl)oxy)methyl) 2-Methylenesuccinate]
inhibition of IFNβ, in words ([4]; 1–100 μM, 8 h): dose dependent inhibition
inhibition of IL-6, in words ([4]; 1–100 μM, 8 h): significant, dose-dependent inhibition
inhibition of IFNγ-inducible chemokines (CXCL9, CXCL10, CXCL11) ([4]; 8 h): over 50%
inhibition of mRNA expression of TLR3 and IL-6 ([2]; Figure S1): > 90%

chemical stability at pH 7.4, in words [6]: complete instability
SMILES: C=C(CC(=O)OCOC(=O)C(C)(C)C)C(=O)O [Compound P4, 2-Methylene-4-oxo-4-((pivaloyloxy)methoxy)butanoic Acid]

chemical stability at pH 7.4, in words [6]: complete instability
SMILES: C=C(CC(=O)OCOC(=O)OC(C)C)C(=O)O [Compound P5, 4-(((Isopropoxycarbonyl)oxy)methoxy)-2-methylene-4-oxobutanoic Acid]

chemical stability at pH 7.4, in words [6]: complete instability
SMILES: C=C(CC(=O)OCc1oc(=O)oc1C)C(=O)O [Compound P6, 4-((5-Methyl-2-oxo-1,3-dioxol-4-yl)methoxy)-2-methylene-4-oxobutanoic Acid]

permeation index (Pe) [1]: 3.21 ×10⁻⁶ cm/s
SMILES: C=C(CC(=O)OCCCOCCCCCCCCCCCCCCCC)C(=O)O [Compound P7, 4-(3-(Hexadecyloxy)-propoxy)-2-methylene-4-oxobutanoic Acid]

SMILES: C=C(CC(=O)OCOC(=O)OC(C)C)C(=O)OC [Compound P9, 4-(((Isopropoxycarbonyl)oxy)methyl) 1-Methyl 2-Methylenesuccinate]
effect on IL-1β, in words ([4]; 100 μM): showed effects at 100 μM

intact prodrug in plasma [5]: undetectable
SMILES: C=C(CC(=O)OC)C(=O)OCOC(=O)OC(C)C [Compound P13, 1-(((Isopropoxycarbonyl)oxy)methyl) 4-Methyl 2-Methylenesuccinate]
inhibition of IL-6, in words ([4]; 1–100 μM, 8 h): significant, dose-dependent inhibition
inhibition of IFNγ-inducible chemokines (CXCL9, CXCL10, CXCL11) ([4]; 8 h): over 50%
inhibition of mRNA expression of TLR3 and IL-6 ([2]; Figure S1): > 90%
hematological changes and weight loss [7]: No hematological changes or weight loss
skin concentrations ([3]; topical administration): considerable skin concentrations
hair growth [3]: significantly promoted hair growth
hair growth ([3]; listed as SCD-153): significant increase in hair growth

SMILES: C=C(CC(=O)O)C(=O)O [IA, Itaconic acid]
permeability in PAMPA, in words [1]: poor permeability
effect on TLR3 and IL-6 mRNA / cytokine production, in words ([2]; Figure S1): failed to inhibit cytokine production
effect on TLR3 and IL-6 mRNA / cytokine production, in words ([2]; Figure S1, listed as 1A): neither 4-MI nor 1A affected the mRNA expression
